One molecule from article PMC6635014 (Dalton transactions (Cambridge, England : 2003), 2019) can be followed below.

Holding throughout (format): cell-based
Assay [1] has as its system MRC-5 non-cancerous human embryonal lung fibroblast cells. Put plainly: MTT assay for cytotoxic effect, MRC-5. To be noted: read-out: IC50 (μM), 72 h MRC-5. The gist of the method:
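MRC-5 fibroblasts were grown in EMEM with 10% heat-inactivated FBS and seeded 24 h at 37 °C, 5% CO2. Medium was then replaced by 2-fold serial compound dilutions (100 to 0.195 µM; 10 mM DMSO stocks), 72 h at 37 °C. MTT for 4 h, then SDS in 0.01 M HCl overnight. OD read at 540/630 nm. IC50 from % growth inhibition relative to cell and medium controls.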
For orientation: Tetrazolium dyes change colour on reduction, which living cells bring about.

Assay [2] deals with multidrug resistant Colo 320/MDR-LRP human colonic adenocarcinoma cells. Put plainly: MTT assay for cytotoxic effect, Colo 320. The gist of the method:
(§1)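 Colo 205 and Colo 320/MDR-LRP were kept in RPMI 1640 with 10% heat-inactivated FBS, 2 mM L-glutamine, 1 mM Na-pyruvate and 10 mM HEPES, and detached with Trypsin-Versene. 1x10^4 cells per well went onto 2-fold serial compound dilutions (100 to 0.195 µM; DMSO stocks) for 72 h at 37 °C. Then MTT 4 h, SDS/0.01 M HCl overnight, OD 540/630 nm. IC50 from growth inhibition versus cell and medium controls. SF uses the MRC-5 IC50 from the same assay.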

Assay [3] has as its system doxorubicin-sensitive Colo 205 human colonic adenocarcinoma cells. Nature of the assay: MTT assay for cytotoxic effect, Colo 205. To be noted: read-out: IC50 (μM), 72 h Colo 205. The gist of the method:
as §1

For the molecule `N.N.[Cl][Pt][Cl]` [Cisplatin, reference compound], the IC50 (commonly the concentration that inhibits the measured activity by half) in assay [1] stood at 12.4 ± 0.367 µM; in assay [2] (read-out: IC50 (μM), 72 h Colo 320, 72 h, MTT), 4.81 ± 0.68 µM; in assay [3], 31.9 ± 2.17 µM. The “SF(320) selectivity factor” value in assay [2] (SF(320) = IC50 MRC-5/IC50 Colo 320) is listed as 3.
